Wnt bcat act = Wnt/beta-catenin pathway activators, primary screen, cell-based, plate reader, single point; actives 1.2% (n = 300,000); activation, % at 9.35 µM; AID 743398, 2014; Wnt/beta-catenin reporter cell assay, activator; in the data active means activation above about 30%, passing the limit was not always enough;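 further: 0% = neutral control wells and 100% = positive control wells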
PGC1a acetyl inh = inhibitors of PGC1a acetylation signal, primary screen, cell-based, U2OS, AlphaScreen, inhibitor mode. AlphaScreen anti-acetyl-lysine; with virally co-expressed GCN5 acetyltransferase. inhibition, % at 15.6 µM. actives 0.17% (n = 350,000). AID 651687, 2012;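 active means every replicate shows inhibition of at least 40%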;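 further: 0% = neutral control wells and 100% = positive control wells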
Cneo AK release = Cryptococcus neoformans cell lysis inducers, primary screen, AK release luminescence, single concentration; actives 0.2% (n = 360,000); C. neoformans lysis, adenylate kinase release luminescence, 4 h; normalised: neutral wells 0, clomiphene wells 100; lysis activity, % at 15 µM;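 active means mean lysis activity across replicates of at least 80%, whatever share of replicates individually reach that level; inactive means mean lysis activity below 80%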
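Test system: log-phase Cryptococcus neoformans yeast cells; Quantity: yeast cell density of 5 × 10^6 cells/mL; Buffer or medium: YPD; Doses: single compound concentration per well; Timing: 4 h at 37 °C static, read 1 h later; Measured by: AK luminescence; Read-out basis: lysis from increased AK signal; Control set: Clomiphene as positive control.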
MITF TRPM1 HTS = activators of MITF-driven TRPM1 promoter reporter, primary screen, cell-based, SK-MEL-5, luciferase, single point | SK-MEL-5 TRPM1-promoter luciferase, 24 h; % of positive control, neutral wells = 0 | activation, % at 12.5 µM | actives 0.75% (n = 300,000) | AID 588334, 2011;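 active means mean activation of at least 80% with every replicate also reaching 80%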;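 further: 0% = neutral control wells and 100% = parthenolide positive control wells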
Starred values were filed as active, the others as inactive. Sampled rows, rich in hits. Any-hit rate of the full collection: about 1.5%.

For CC(C)Oc1ccc(C(=O)NCCCNC(=O)c2cccnc2)cc1 the results were Wnt bcat act 38*, PGC1a acetyl inh -39, Cneo AK release 2 and MITF TRPM1 HTS -3.
`O=C(Nc1ccc2c(c1)OCCO2)c1ccccc1Cl` gave Wnt bcat act 40*, PGC1a acetyl inh -10 and Cneo AK release -23.
Screening CCN(CC)S(=O)(=O)c1ccc(C(=O)N(c2ccccc2)C2C=CS(=O)(=O)C2)cc1 (configuration not stated) returned Wnt bcat act 0, PGC1a acetyl inh 46* and MITF TRPM1 HTS 2.
COc1ccc(C2=NN(CN3C(=O)C(=O)c4ccccc43)C(c3ccc(OC)cc3)C2)cc1 (configuration not stated) was read as Wnt bcat act 54* and MITF TRPM1 HTS 56.
For CN(C)S(=O)(=O)c1cc(NC(=O)CN2CCc3ccccc32)ccc1Cl the results were Wnt bcat act -2, PGC1a acetyl inh 75* and MITF TRPM1 HTS -3.
`CC(C)c1cn(CC[C@@H]2CC[C@@H](NS(=O)(=O)c3ccc(Cl)cc3)[C@H](CO)O2)nn1` gave PGC1a acetyl inh -3 and Cneo AK release -1.
For O=C(C[C@H]1C=C[C@H](NC(=O)Nc2ccc(F)cc2)[C@H](CO)O1)NCc1cccc(F)c1 the results were PGC1a acetyl inh -1 and Cneo AK release 0.
Screening Cc1ccnc(NC(=O)c2cc([N+](=O)[O-])cc([N+](=O)[O-])c2)c1 returned Wnt bcat act 0 and MITF TRPM1 HTS -19.
For Cc1cc(C(=O)CN2C(=O)C3CC=CCC3C2=O)c(C)n1-c1ccccc1 (configuration not stated) the results were Wnt bcat act 48*, PGC1a acetyl inh -26 and Cneo AK release -3.
`Cc1nc2ccccc2cc1C(=O)N/N=C/c1cccc([N+](=O)[O-])c1` gave Wnt bcat act -5 and MITF TRPM1 HTS 4.
`O=C(Nc1ccc(CN2CCOCC2)cc1)c1cccc(F)c1` gave PGC1a acetyl inh 4, Cneo AK release -6 and MITF TRPM1 HTS 88*.
O=C(COc1ccc(Cl)cc1Cl)NC1CCSC1=O (configuration not stated) was read as PGC1a acetyl inh 9, Cneo AK release -10 and MITF TRPM1 HTS 94*.
`COc1ccc(-c2csc(N(CC3CCCO3)C(=O)c3ccc(C)cc3)n2)cc1` (configuration not stated) gave Wnt bcat act 38*, PGC1a acetyl inh 5 and Cneo AK release 1.
`CC=Cc1ccc2n(c1=O)C[C@H]1[C@H](CO)[C@@H](C(=O)NCCC)N(C(=O)C3CCOCC3)[C@@H]21` (mixture of isomers) gave Cneo AK release -1.
O=C(C[C@@H]1CC[C@@H]2[C@H](COC[C@H](O)CN2C(=O)c2cnccn2)O1)NCc1ccccc1 was read as PGC1a acetyl inh 3 and Cneo AK release -3.
For COc1cccc(S(=O)(=O)N[C@@H]2CC[C@H](CC(=O)NCc3ccccc3)O[C@@H]2CO)c1 the results were PGC1a acetyl inh 1 and Cneo AK release 2.
`O=C(COC(=O)c1ccc(O)cc1O)Nc1ccc2c(c1)OCCO2` gave Wnt bcat act -3, PGC1a acetyl inh 6, Cneo AK release 0 and MITF TRPM1 HTS 92*.
For CCN(C(=O)CN1CCN(c2ccccc2F)CC1)c1c(N)n(Cc2ccccc2)c(=O)[nH]c1=O the results were Wnt bcat act 0, PGC1a acetyl inh -2 and MITF TRPM1 HTS 1.
For O=C(C[C@H]1CC[C@H]2[C@@H](COC[C@H](O)CN2C(=O)Nc2ccc3c(c2)OCO3)O1)N1CCN(c2ccccc2)CC1 the results were PGC1a acetyl inh -2 and Cneo AK release 91*.
`O=C(Nc1nccs1)c1ccc(-c2ccccc2Cl)o1` gave Wnt bcat act inconclusive, PGC1a acetyl inh 14 and MITF TRPM1 HTS 47.
For COc1ccccc1C1C(C#N)=C(N)N(N(C)C)C2=C1C(=O)CC(C)(C)C2 (configuration not stated) the results were Wnt bcat act 40*, PGC1a acetyl inh 8, Cneo AK release 0 and MITF TRPM1 HTS -4.
`O=C(CSc1nnc(-c2ccccn2)o1)Nc1ccccc1F` gave Wnt bcat act 37*, Cneo AK release 0 and MITF TRPM1 HTS 12.

Screens as filed in PubChem.
